Results reported in ChEMBL document CHEMBL1125882, “The agonist pharmacophore of the benzodiazepine receptor. Synthesis of a selective anticonvulsant/anxiolytic” (J Med Chem, 1991).

What was measured:
[1] = target: GABA-A receptor; anion channel; test: Effect on [3H]flunitrazepam binding to Benzodiazepine receptor; format: protein-complex assay, Rattus norvegicus
Mus musculus [2] = test: Number of mice impaired to that of number of mice tested at 10 mg/kg; 0/10; format: functional
Mus musculus [3] = test: Number of mice impaired to that of number of mice tested at 20 mg/kg; 0/10; format: functional
Mus musculus [4] = test: Tested for inhibition of pentylenetetrazole (PTZ = 80 mg/kg (ip)) induced seizures in mice at a dose of 0.5-40 mg/kg i.p.; format: functional; conditions: route intraperitoneal
Method in brief: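 Mice pretreated ip with drug (0.5-40 mg/kg); 15 min later pentylenetetrazole 80 mg/kg ip. Tonic and/or clonic seizures were scored over the next 15 min. 5-14 mice per dose point; ED50 taken from the dose-response curve.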

Mus musculus [5] = test: Effects on Diazepam-Induced Myorelaxation in mice was determined at 10 mg/kg; format: functional
Mus musculus [6] = test: Effects on Diazepam-Induced Myorelaxation in mice was determined at 20 mg/kg; format: functional
Mus musculus [7] = test: Effects on Diazepam-Induced Myorelaxation in mice was determined when administered along with compound 1 at 10 mg/kg; format: functional
Mus musculus [8] = test: Effects on Diazepam-Induced Myorelaxation in mice was determined when administered along with compound 1 at 20 mg/kg; format: functional
Mus musculus [9] = species: Mus musculus; test: Effects on Diazepam-Induced Myorelaxation in mice was determined; format: functional

| Structure (SMILES) | IC50 [1] | Activity (Mus musculus [2]) | Activity (Mus musculus [3]) | ED50 (Mus musculus [4]) | Impaired (Mus musculus [5]) | Impaired (Mus musculus [6]) | Impaired (Mus musculus [7]) | Impaired (Mus musculus [8]) | Impaired (Mus musculus [9]) |
| --- | --- | --- | --- | --- | --- | --- | --- | --- | --- |
| CCCOc1ccc2[nH]c3cnc(C(=O)OCC)c(COC)c3c2c1 | 8 nM | 0 | 0 | 1.6 mg/kg | 0% | 0% |  |  |  |
| CN1C(=O)CN=C(c2ccccc2)c2cc(Cl)ccc21 [DIAZEPAM] |  |  |  |  |  |  | 50% | 0% | 100% |
